# The sample as a whole holds a higher share of hits than the screen did.
# HSF1 inhib: HSF1 inhibitors in luciferase reporter cells, primary screen, cell-based, NIH3T3, luminescence; NIH3T3-HGL HSE-luciferase, MG132-induced, luminescence 8 h; stronger effect = lower value; activity change, negative = inhibition, % at 7.5 µM (by protocol); 0.77% of 300,000 active; AID 2098, 2009;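 active means more than half of replicate wells show activity change below -50%, luminescence cut by over half; inconclusive means some wells, but at most half, below -50%; inactive means no replicate well below -50%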;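 further: luciferase reports HSF-1 transcriptional activity via heat shock element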
# T cruzi repl: inhibitors of intracellular T. cruzi growth, primary screen, luminescence, NIH3T3 host cells; T. cruzi beta-gal in NIH3T3, 90 h; 1.4% of 300,000 active; inhibition, % (concentration not given with the values);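 active means mean inhibition across valid replicates above about 55%, limit read from the data; inconclusive means mean below that limit but half or more replicates reach it; inactive means mean below it, under half of replicates reach it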;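 further: signal also drops with host cell toxicity which is not excluded here; higher percent means less beta-gal luminescence so fewer parasites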
#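 Material: NIH/3T3 host cells with β-galactosidase reporter T. cruzi; Input: 5,000 host fibroblasts per well; Medium: DMEM, 2% fetal bovine serum; Compound: 50 nL DMSO compound solution per well; Schedule: 3 h host attachment, then at least 90 h co-culture; Detection: luminescent β-galactosidase signal after 60 min lysis.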
# L major viab: Leishmania major promastigote growth inhibition, primary screen; 9% of 200,000 active; inhibition, % at 10 µM; Leishmania major promastigotes, resazurin fluorescence viability; AID 1063, 2008; in the data active means inhibition above about 50%;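 further: promastigotes grown with compound for 44 hours at 28 °C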
# HSF1 activator: HSF-1 activators, primary screen, NIH3T3-HGL cells, MG132 stress, luminescence, single point. NIH3T3-HGL HSF-1 luciferase reporter, 8 h; 100% = twice DMSO control signal. activation, % at 9 µM. 1.7% of 300,000 active. AID 504408, 2011;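 active means mean replicate activation of at least 50% with a set share of replicates each reaching 50%; inconclusive means only one of those two conditions met; inactive means mean below 50% and too few replicates reaching it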
# Hsp70 act: Hsp70 transcriptional activators, primary screen, cell-based, HeLa, Hsp70 promoter luciferase, luminescence, 10 µM | AID 1203, 2008 | activation, % at 10 µM | 0.04% of 200,000 active | HeLa Hsp70 promoter luciferase reporter; scaled: vehicle 0, proteasome-inhibitor control 100%;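 active means activation above the mean across all tested compounds plus 3 SD, cutoff set per campaign, cut at about 5.5% in these data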
# L major 1uM: Leishmania major promastigote growth inhibition, confirmation, 1 µM repeat of primary hits; shares compounds with L major viab; L. major promastigote growth, resazurin fluorescence, 48 h; inhibition, % at 1 µM; 13% of 1,100 active; AID 1258, 2008;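 active means inhibition above about 50% in both repeat tests, limit read from the data; inconclusive means one repeat under the set limit, the other over it; inactive means both repeats under the set limit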
# Numbers stand for hits; 0 = inactive; ? = inconclusive; - = no result shown.
SMILES,HSF1 inhib,T cruzi repl,L major viab,HSF1 activator,Hsp70 act,L major 1uM
Cc1ccc(N2CN(Cc3cccnc3)CNC2=S)c(C)c1,0,?,86,0,0,0
COCCCNc1nc2c(c(=O)n(Cc3ccc(Cl)cc3)c(=O)n2C)n1C,0,0,-,0,-,-
COc1ccc(OC)c(S(=O)(=O)Nc2ccc(Oc3ccccc3)cc2)c1,0,0,67,0,0,0
NC(=O)c1nn(-c2ccccc2)nc1NC(=O)Cn1nnc(-c2ccccc2)n1,0,0,0,0,0,-
Cc1nc(-c2ccccc2)sc1-c1nc(-c2ccncc2)ncc1S(=O)(=O)c1ccccc1,0,0,58,0,0,0
Cc1ccccc1-c1ncc(CN2CCC(CO)(CCCc3ccccc3)CC2)cn1,0,0,0,0,0,-
Cc1ccc(N(CC(O)CON=C2c3ccccc3-c3ccccc32)S(C)(=O)=O)cc1 (stereo not given),0,?,100,0,0,?
CN(C(=O)CSc1n[nH]c(-c2cccs2)n1)C1CCS(=O)(=O)C1 (stereo not given),0,0,-,0,-,-
COc1cccc(C(=O)COc2ccc(NC(=O)c3ccccc3)cc2)c1,0,0,-,0,-,-
COC(=O)c1ccccc1NC(=S)NC(NC(=O)COc1ccccc1)C(Cl)(Cl)Cl (stereo not given),0,0,99,0,0,0
Cc1cc(OC(=O)C(c2ccccc2)c2ccccc2)c([N+](=O)[O-])c(=O)[nH]1,-,-,58,-,0,0
O=C1c2ccccc2C(=O)C12Cc1ccccc1N1CCN(c3ccccc3)CC12 (stereo not given),0,0,65,0,0,67
N#C/C(=C\Nc1ccccc1O)c1nc2ccccc2o1,?,0,79,0,0,0
S=c1[nH]ccn1-c1cccc(Cl)c1,0,0,59,0,0,0
CCCCCCCC1CC(CSC(=N)N)OC1=O (stereo not given),0,0,100,0,0,0
C/C(=N\NC(=O)CNC(=O)c1ccccc1F)c1ccco1,0,0,-,0,-,-
Cc1sc(NC(=O)c2ccco2)c(C(c2cccnc2)N2CCN(CCO)CC2)c1C (stereo not given),0,0,0,0,0,-
COC(=O)c1cc2occc2n1Cc1nc(-c2ccc(Cl)cc2)oc1C,0,0,0,0,0,-
CCOC(=O)c1ccc(N2C(=O)CC(C(=O)OC)=C2C)cc1,0,0,86,0,0,0
COC(=O)c1ccc(-c2ccc(CNCC(O)c3ccccc3)o2)cc1 (stereo not given),0,0,99,0,0,55
Cc1nc2ccccc2cc1C(=O)N/N=C/c1ccco1,0,0,70,0,0,0
Nn1cnc2c(c1=O)C1(CCCCC1)Cc1ccccc1-2,0,0,0,0,0,-
Cc1cc2nc(C3CCN(C(=S)NCCCOC(C)C)CC3)[nH]c2cc1C,0,0,0,0,0,-
CCOC(=O)C(NC(=O)N(C)C)(Nc1sc(C)c(CC)c1C#N)C(F)(F)F (stereo not given),0,0,0,0,0,-
Cc1cc(C)cc(-n2nnnc2SCC(=O)Nc2nc(-c3ccc(F)cc3)cs2)c1,0,0,0,0,0,-
SMILES,HSF1 inhib,T cruzi repl,L major viab,HSF1 activator,Hsp70 act,L major 1uM
Cn1nc([N+](=O)[O-])nc1Sc1nnc(-c2ccccc2)o1,0,69,99,0,0,0
COC(=O)c1cc(CNC(=O)CCCSc2ccccc2)ccc1OC,0,0,-,0,-,-
CC1=NN(c2ccccc2)C(=O)/C1=C/c1cccc(C)c1,0,0,-,0,-,-
Cc1ccc(NC2(c3nnnn3-c3c(C)cccc3C)CCCCC2)cc1,0,0,97,0,0,0
COc1cc2c(cc1OC)C(c1ccc(-c3ccccc3Cl)o1)=NCC2,-,-,68,-,0,0
CCN=C1S/C(=C\c2ccc(N3CCOCC3)cc2C)C(=O)N1CC,0,0,69,0,0,0
Cc1c(OCc2ccc(C(=O)O)cc2)ccc2c(-c3ccccc3)cc(=O)oc12,0,0,-,0,-,-
Cc1ccccc1-n1nnnc1Sc1nnnn1-c1ccccc1,-,-,100,-,0,0
CCc1cccc2c(C(=S)N3CCCC3)c[nH]c12,0,0,0,0,0,-
CN(C)c1cc(N/N=C/c2ccc(Cl)cc2)nc(N(C)C)n1,0,?,78,0,0,74
Cc1ccc(NC(=O)CC(C(=O)O)c2ccccc2)cc1 (stereo not given),0,0,0,0,0,-
Cc1nc2cc(-c3ccccc3)nn2c(C)c1CCC(=O)NCc1ccco1,0,0,0,0,0,-
